Test [1] deals with T1, Muscarinic acetylcholine receptor M1 (Homo sapiens, UniProt P11229).
T1 sequence (P11229 whole entry): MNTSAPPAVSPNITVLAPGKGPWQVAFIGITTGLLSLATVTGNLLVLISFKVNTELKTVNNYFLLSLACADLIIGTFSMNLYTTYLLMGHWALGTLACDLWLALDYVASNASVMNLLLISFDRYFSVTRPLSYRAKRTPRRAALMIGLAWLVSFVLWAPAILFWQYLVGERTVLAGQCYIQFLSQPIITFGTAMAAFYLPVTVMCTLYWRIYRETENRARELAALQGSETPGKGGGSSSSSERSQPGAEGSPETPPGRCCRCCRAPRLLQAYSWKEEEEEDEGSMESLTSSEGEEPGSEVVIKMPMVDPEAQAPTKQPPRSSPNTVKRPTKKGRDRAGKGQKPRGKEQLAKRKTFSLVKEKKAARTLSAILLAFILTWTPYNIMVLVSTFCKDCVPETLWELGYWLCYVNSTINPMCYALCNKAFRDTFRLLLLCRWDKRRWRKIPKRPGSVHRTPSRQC
The test can be described thus: Displacement of [3H]NMS from human cloned muscarinic M1 receptor expressed in CHO cells by scintillation counting. It is filed as cell-based. On the technique in general: Loss of bound radioactivity is the signal in a displacement assay; it reports binding, not function.

For test [2], the target named is T2, Muscarinic acetylcholine receptor M2 (Homo sapiens, UniProt P08172).
T2 sequence (P08172 whole entry): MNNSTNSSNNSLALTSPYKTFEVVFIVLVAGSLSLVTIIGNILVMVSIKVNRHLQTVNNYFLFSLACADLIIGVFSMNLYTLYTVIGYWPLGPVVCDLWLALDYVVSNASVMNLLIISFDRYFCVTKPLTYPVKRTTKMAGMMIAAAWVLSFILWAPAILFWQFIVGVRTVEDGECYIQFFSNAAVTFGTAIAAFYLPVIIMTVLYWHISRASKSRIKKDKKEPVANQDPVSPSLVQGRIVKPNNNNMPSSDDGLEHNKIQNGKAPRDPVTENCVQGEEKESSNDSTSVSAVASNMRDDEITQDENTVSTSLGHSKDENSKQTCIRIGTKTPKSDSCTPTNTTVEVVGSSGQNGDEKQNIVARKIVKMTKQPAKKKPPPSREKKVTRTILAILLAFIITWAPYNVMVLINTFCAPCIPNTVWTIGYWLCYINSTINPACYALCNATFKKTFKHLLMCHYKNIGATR
Kind of test: Displacement of [3H]NMS from human cloned muscarinic M2 receptor expressed in CHO cells by scintillation counting. It is filed as cell-based. A digest of the protocol: (§1)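 Equilibrium radioligand binding in CHO cells expressing the human muscarinic subtype, following the authors' earlier protocol.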

For test [3], the target named is Muscarinic acetylcholine receptor M3 (Homo sapiens, UniProt P20309). Kind of test: Displacement of [3H]NMS from human cloned muscarinic M3 receptor expressed in CHO cells by scintillation counting. The class given is cell-based.
In test [4] the target is T3, Muscarinic acetylcholine receptor M4 (Homo sapiens, UniProt P08173).
T3 sequence (P08173 whole entry): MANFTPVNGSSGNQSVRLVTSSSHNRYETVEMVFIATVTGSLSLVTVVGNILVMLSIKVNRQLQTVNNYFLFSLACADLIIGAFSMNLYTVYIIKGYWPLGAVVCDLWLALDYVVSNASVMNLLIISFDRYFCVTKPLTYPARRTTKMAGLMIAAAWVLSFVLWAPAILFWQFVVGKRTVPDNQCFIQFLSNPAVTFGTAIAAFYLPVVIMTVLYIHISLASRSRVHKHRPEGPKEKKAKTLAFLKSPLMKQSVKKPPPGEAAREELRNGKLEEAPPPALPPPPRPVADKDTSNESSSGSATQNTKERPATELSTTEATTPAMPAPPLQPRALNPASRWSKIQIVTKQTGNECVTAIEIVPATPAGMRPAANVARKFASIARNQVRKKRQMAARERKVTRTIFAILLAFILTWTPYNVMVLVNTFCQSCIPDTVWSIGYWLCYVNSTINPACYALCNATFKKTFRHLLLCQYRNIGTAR
The test can be described thus: Displacement of [3H]NMS from human cloned muscarinic M4 receptor expressed in CHO cells by scintillation counting. It is filed as cell-based.

Test [5] deals with T4, Muscarinic acetylcholine receptor M5 (Homo sapiens, UniProt P08912).
T4 sequence (P08912 whole entry): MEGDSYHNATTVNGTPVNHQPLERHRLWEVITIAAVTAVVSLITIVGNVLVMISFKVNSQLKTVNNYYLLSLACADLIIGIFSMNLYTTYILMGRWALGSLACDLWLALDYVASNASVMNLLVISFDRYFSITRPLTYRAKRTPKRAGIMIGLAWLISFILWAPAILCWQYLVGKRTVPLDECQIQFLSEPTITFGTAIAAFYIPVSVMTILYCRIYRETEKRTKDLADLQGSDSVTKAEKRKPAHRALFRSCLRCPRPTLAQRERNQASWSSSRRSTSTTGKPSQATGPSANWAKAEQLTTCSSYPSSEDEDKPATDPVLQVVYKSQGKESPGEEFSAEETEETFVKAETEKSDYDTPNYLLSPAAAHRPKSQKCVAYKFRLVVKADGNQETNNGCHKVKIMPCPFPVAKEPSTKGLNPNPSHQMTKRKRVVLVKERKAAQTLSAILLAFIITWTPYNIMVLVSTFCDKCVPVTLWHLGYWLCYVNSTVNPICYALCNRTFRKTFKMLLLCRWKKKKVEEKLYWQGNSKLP
Kind of test: Displacement of [3H]NMS from human cloned muscarinic M5 receptor expressed in CHO cells by scintillation counting. The class given is cell-based. An outline of the steps: as §1

In test [6] the target is T5, Muscarinic receptor 2 (Cavia porcellus) (UniProt Q8VH27).
T5 sequence (whole entry): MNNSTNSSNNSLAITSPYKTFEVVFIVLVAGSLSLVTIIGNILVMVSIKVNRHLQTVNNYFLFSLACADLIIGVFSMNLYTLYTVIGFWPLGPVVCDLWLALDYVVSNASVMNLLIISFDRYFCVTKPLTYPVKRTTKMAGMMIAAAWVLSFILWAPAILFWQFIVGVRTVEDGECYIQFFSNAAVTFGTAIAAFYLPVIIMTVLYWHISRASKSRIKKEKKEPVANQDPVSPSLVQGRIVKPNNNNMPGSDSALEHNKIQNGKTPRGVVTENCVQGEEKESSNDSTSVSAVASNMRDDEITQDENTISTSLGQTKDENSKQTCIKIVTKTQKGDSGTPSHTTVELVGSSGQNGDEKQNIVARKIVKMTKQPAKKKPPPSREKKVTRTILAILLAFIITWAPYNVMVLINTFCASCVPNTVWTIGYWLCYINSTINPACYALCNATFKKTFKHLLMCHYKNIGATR
The test can be described thus: Antagonist activity at muscarinic M2 receptor in guinea pig left atrium assessed as effect on electrically-stimulated inotropic activity after 60 mins. The class given is functional, tissue-based. Particulars: Cardiac atrium.

The target of test [7] is T6, Muscarinic receptor 4 (Cavia porcellus) (UniProt Q8VH25).
T6 sequence (whole entry): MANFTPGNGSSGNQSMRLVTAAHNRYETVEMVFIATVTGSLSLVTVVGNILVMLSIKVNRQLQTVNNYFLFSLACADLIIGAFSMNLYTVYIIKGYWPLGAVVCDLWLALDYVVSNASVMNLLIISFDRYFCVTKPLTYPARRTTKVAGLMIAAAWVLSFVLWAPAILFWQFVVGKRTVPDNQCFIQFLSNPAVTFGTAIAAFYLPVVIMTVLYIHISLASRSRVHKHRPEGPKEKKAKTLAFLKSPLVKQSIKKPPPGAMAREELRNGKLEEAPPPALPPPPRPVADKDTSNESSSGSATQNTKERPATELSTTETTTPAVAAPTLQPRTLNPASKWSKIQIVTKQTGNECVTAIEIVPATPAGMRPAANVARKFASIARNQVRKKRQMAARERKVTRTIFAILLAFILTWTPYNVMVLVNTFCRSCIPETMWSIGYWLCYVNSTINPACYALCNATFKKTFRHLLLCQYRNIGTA
Kind of test: Antagonist activity at muscarinic M4 receptor in guinea pig lung strips assessed as effect on isotonic contraction after 60 mins. The class given is functional.

The target of test [8] is Muscarinic acetylcholine receptor M3 (Cavia porcellus) (UniProt Q8VH26). Kind of test: Antagonist activity at muscarinic M3 receptor in guinea pig ileum assessed as effect on isotonic tension after 60 mins. The class given is functional, tissue-based.
A short description of test [9]: Antagonist activity at muscarinic M1 receptor in New Zealand rabbit vas deferens assessed as effect on electrically-stimulated muscle contraction after 60 mins. It is filed as functional, Oryctolagus cuniculus.

In general, Ki refers to a dissociation constant, usually derived from enzyme kinetics or from competition with a known ligand. A high value points to weaker binding. A word on the pKb: it is −log10 of the Kb, conventionally taken in molar units.

Chain of Muscarinic acetylcholine receptor M3 (P20309 whole entry): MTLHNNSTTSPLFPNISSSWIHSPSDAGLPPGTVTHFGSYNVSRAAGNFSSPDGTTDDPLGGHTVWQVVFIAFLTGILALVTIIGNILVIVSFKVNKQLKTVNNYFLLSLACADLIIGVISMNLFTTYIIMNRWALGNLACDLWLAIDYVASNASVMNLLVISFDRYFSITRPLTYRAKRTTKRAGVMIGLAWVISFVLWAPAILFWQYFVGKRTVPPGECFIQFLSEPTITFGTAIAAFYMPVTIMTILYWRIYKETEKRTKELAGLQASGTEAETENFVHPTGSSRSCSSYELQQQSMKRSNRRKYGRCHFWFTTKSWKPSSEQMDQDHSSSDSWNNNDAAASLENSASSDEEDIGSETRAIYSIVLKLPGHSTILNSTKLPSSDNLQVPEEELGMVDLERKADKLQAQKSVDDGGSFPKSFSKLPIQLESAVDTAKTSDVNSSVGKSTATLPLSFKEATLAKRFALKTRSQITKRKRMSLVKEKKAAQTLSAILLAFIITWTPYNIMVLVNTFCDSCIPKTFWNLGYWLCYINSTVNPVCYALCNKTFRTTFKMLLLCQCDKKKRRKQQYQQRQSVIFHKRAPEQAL
Chain of Muscarinic acetylcholine receptor M3 (Cavia porcellus) (Q8VH26 1-587): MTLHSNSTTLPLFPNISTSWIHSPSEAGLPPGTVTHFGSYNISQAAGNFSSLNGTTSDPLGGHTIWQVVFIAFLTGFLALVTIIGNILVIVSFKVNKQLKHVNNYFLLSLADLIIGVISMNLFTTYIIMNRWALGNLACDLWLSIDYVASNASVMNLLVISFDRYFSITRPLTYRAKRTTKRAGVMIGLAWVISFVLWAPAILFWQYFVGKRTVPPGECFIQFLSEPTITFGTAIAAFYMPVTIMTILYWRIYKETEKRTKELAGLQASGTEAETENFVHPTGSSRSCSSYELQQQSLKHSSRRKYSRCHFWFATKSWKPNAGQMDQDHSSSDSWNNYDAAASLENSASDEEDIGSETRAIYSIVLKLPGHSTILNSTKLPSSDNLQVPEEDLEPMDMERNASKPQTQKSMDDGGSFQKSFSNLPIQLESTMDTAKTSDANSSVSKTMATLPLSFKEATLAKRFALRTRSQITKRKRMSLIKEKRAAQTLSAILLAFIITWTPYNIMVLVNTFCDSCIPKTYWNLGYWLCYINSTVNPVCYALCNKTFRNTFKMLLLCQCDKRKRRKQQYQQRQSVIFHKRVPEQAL

Turning to `CN1CCC[C@H]1c1ccc([C@@](O)(c2ccccc2)C2CCCCC2)o1`, the inhibitory constant (Ki) in test [1] was 1230 nM; in test [2], 3240 nM; in [3], 1660 nM; in test [4], 3090 nM; in [5], 1550 nM. Besides, the negative logarithm of the Kb (pKb) in test [6] was 5.95; in test [7] it was < 5; in test [8] it was 6.41.
Turning to `C[N+]1(C)CCC[C@H]1c1ccc([C@](O)(c2ccccc2)C2CCCCC2)o1`, the inhibition constant Ki is 9.12 nM in test [1]; 20 nM in test [2]; 9.33 nM in test [3]; 33.1 nM in test [4]; 12 nM in [5]. Moreover, the pKb in test [6] amounted to 7.32; in test [7], 6.16; in test [8], 7.95.
As to `C[N+]1(C)CCCC1c1ccc(C(O)(c2ccccc2)c2ccccc2)o1` (racemic) [listing 1 of 2 here], the results for the pKb in [6], in [7] and in [8] were 7.08, 6.2 and 7.6, respectively.
Take `C[N+]1(C)CCC[C@@H]1c1ccc([C@@](O)(c2ccccc2)C2CCCCC2)o1`: the Ki in [1] was 47.9 nM; in test [2], 87.1 nM; in [3] it was 155 nM; in test [4], 372 nM; in [5], 229 nM. For the same molecule, the values for the pKb in [6], in [7] and in test [8] were 6.85, 6.33 and 6.95, respectively.
With `CN1CCC[C@@H]1c1ccc([C@@](O)(c2ccccc2)C2CCCCC2)o1`, the Ki in test [1] is 191 nM; in [2] it was 363 nM; in test [3] it was 324 nM; in test [4], 550 nM; in [5], 468 nM. The results for the pKb in [6], in [7] and in [8] were 6.23, < 5 and 6.77, respectively.
As to `CN1CCCC1c1ccc(C(c2ccccc2)C2CCCCC2)o1` (mixture of isomers), the Ki is 13.5 nM in test [1]; 141 nM in [2]; 33.9 nM in test [3]; 77.6 nM in [4]; 55 nM in test [5]. The figures for the pKb in [6], in test [7] and in test [8] were 5.36, < 5 and 7.05, respectively.
Take `C[N+]1(C)CCCC1c1ccc(C(c2ccccc2)c2ccccc2)o1.[I-]` (mixture of isomers): the pKb in [9] came out at 7.91.
Turning to `C[N+]1(C)CCCC1c1ccc(C(O)(c2ccccc2)C2CCCCC2)o1` (mixture of isomers), the Ki is 2.09 nM in test [1]; 10.2 nM in test [2]; 7.24 nM in test [3]; 15.5 nM in test [4]; 11.5 nM in test [5]. For the same molecule, the negative logarithm of the Kb (pKb) in test [6] turned out to be 7.88; in test [7] it was 5.9; in [8] it was 8.35.
For `C[N+]1(C)CCCC1c1ccc(C(O)(c2ccccc2)c2ccccc2)o1` (racemic) [listing 2 of 2 here], the Ki was 23.4 nM in [1]; 31.6 nM in test [2]; 36.3 nM in test [3]; 64.6 nM in test [4]; 37.2 nM in [5].
Consider `C[N+]1(C)CCCC1c1ccc(C(c2ccccc2)C2CCCCC2)o1` (mixture of isomers), for which the Ki was 6.61 nM in test [1]; 17.4 nM in test [2]; 8.91 nM in test [3]; 19.5 nM in test [4]; 15.5 nM in test [5]. Further, the pKb in test [6] amounted to 6.21; in [7], 5.69; in test [8], 7.88.
For the molecule `C[N+]1(C)CCCC1c1ccc(C(O)(c2ccccc2)c2ccccc2)o1.[I-]` (mixture of isomers), the pKb in [9] stood at 8.46.
Turning to `CN1CCC[C@H]1c1ccc([C@](O)(c2ccccc2)C2CCCCC2)o1`, the Ki in test [1] was 22.9 nM; in test [2] it was 60.3 nM; in [3], 23.4 nM; in test [4], 55 nM; in test [5] it was 27.5 nM. Besides, the figures for the pKb in test [6], in test [7] and in test [8] were 6.65, 5.84 and 7.66, respectively.
Turning to `C[N+]1(C)CCC[C@H]1c1ccc([C@@](O)(c2ccccc2)C2CCCCC2)o1`, the inhibition constant (Ki) in test [1] was 331 nM; in test [2], 759 nM; in test [3], 513 nM; in test [4], 2340 nM; in [5] it was 871 nM. Further, the pKb in test [6] is 5.92; in test [7] it was < 5; in [8], 6.32.
Regarding `C[N+]1(C)CCCC1c1ccc(C(c2ccccc2)c2ccccc2)o1` (racemic) [listing 1 of 2 here], the Ki in test [1] is 11.5 nM; in [2], 13.5 nM; in test [3], 23.4 nM; in [4] it was 38 nM; in [5] it was 31.6 nM.
In the case of `CN1CCCC1c1ccc(C(O)(c2ccccc2)C2CCCCC2)o1` (mixture of isomers), the Ki was 1.23 nM in [1]; 6.76 nM in [2]; 7.76 nM in test [3]; 14.1 nM in test [4]; 7.08 nM in test [5]. In addition, the figures for the pKb in test [6], in test [7] and in test [8] were 6.98, < 5 and 7.8, respectively.
Regarding `C[N+]1(C)CCCC1c1ccc(C(c2ccccc2)c2ccccc2)o1` (racemic) [listing 2 of 2 here], the figures for the pKb in test [6], in test [7] and in test [8] were 7.09, < 5 and 7.59, respectively.
